The text below walks through data of PMC8928501 (ACS Omega, 2022).

The target in the assay is human transferrin (Tf) (Homo sapiens, UniProt P02787). In words: isothermal titration calorimetry. It counts as binding. The gist of the method:
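Human transferrin in the sample cell, stated as 25 μM in one place and 20 μM in another; dialyzed and degassed before loading. Test compound at 200 μM in the syringe, added by automated titration after an initial dummy injection. Binding isotherm fitted to a two-site model to obtain the thermodynamic parameters.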
For orientation: Isothermal titration calorimetry measures the heat released or taken up as one component is titrated into another.

Each structure is given as a SMILES string.

Chain of human transferrin (Tf) (P02787 20-698): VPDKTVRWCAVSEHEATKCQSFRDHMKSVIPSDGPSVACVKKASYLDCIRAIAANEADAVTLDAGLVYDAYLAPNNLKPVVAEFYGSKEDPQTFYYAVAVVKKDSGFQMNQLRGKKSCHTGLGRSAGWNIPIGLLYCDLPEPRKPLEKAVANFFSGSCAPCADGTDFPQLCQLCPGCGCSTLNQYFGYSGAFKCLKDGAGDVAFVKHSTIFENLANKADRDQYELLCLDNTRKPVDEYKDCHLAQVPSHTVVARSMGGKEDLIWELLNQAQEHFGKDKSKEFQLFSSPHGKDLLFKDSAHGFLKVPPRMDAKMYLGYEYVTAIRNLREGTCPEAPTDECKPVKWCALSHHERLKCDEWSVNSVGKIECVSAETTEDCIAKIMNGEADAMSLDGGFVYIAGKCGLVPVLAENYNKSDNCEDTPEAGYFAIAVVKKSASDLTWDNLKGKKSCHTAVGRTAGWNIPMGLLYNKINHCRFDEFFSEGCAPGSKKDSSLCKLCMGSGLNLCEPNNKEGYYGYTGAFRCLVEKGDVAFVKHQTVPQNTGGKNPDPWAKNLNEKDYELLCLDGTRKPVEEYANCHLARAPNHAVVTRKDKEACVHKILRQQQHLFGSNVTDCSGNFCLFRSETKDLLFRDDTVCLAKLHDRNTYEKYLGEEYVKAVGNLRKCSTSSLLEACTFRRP

For `CNCCC(Oc1ccc(C(F)(F)F)cc1)c1ccccc1` (stereo not shown) [Fluoxetine], the affinity, expressed as Kd, was 6.9 µM.
